Source: ChEMBL document CHEMBL4834437, “Improvement of Oral Bioavailability of Pyrazolo-Pyridone Inhibitors of the Interaction of DCN1/2 and UBE2M” (J Med Chem, 2021)

Assays:
[1] = Toxicity in C57BL/6 mouse assessed as adverse effect at 15 mg/kg, iv administered as single dose measured after 48 hrs; format: organism-based; conditions: in vivo
Summary of the method: (§1)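 Mice were watched for adverse reactions for 48 h after a single iv (15 mg/kg) or oral (50 mg/kg) dose. Vehicle was EtOH/PG/PEG/PBS (10/10/40/39, pH 7.4) with 1% (w/v) […]-β-cyclodextrin.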

[2] = Toxicity in C57BL/6 mouse assessed as adverse effect at 50 mg/kg, po administered as single dose measured after 48 hrs; format: organism-based; conditions: in vivo; summary of the method: as §1
[3] = mouse, in vivo, po, 50 mg/kg, 24 h

Cmax [3]: 0.36 µM
Compound: CCN1C(=O)[C@@H](NC(=O)c2cccc(C)c2)[C@@H](c2ccc(F)cc2)c2c(C)nn(-c3ccccc3)c21 (relative stereo)
Activity [1]: Non-Toxic | Activity [2]: Non-Toxic
